The source of these data is ChEMBL document CHEMBL1126175, “Synthesis and antibacterial activity of new tetracyclic quinolone antibacterials” (J Med Chem, 1992).

As a reminder, the MIC is the least concentration at which growth counts as inhibited.

Values after ≈ are worked out from the molar mass of the structure shown.

The test system of experiment [1] is Enterococcus faecalis. Nature of the experiment: In vitro antibacterial activity against Enterococcus faecalis IID 682,[…],(gram-positive). Type of experiment: functional. In short, it runs like this: (§1)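 MIC by serial 2-fold agar dilution on Mueller–Hinton agar; inoculum about 10^6 CFU/mL; MIC taken as lowest concentration preventing visible growth after 18 h at 37 °C.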

In experiment [2] the test system is Pseudomonas aeruginosa. Put plainly: In vitro antibacterial activity against Pseudomonas aeruginosa E-2,Pa(E),(gram-negative). Type of experiment: functional. In a few lines: as §1
The subject of experiment [3] is Pseudomonas aeruginosa. Put plainly: In vitro antibacterial activity against Pseudomonas aeruginosa IFO 3445,Pa(I),(gram-negative). Type of experiment: functional. In a few lines:
as §1

For experiment [4], the system named is Staphylococcus aureus. Put plainly: In vitro antibacterial activity against staphylococcus aureus IID 803,(gram-positive). Type of experiment: functional. In short, it runs like this: as §1
The test system of experiment [5] is Escherichia coli. Put plainly: In vitro antibacterial activity against Escherichia coli NIHJ JC-2,(gram-negative).
Experiment [6] deals with Staphylococcus aureus. Put plainly: In vitro antibacterial activity against staphylococcus aureus FDA 209P JC-1,Sa(F)(gram-positive). Type of experiment: functional. In a few lines:
as §1

Experiment [7] relates to Klebsiella pneumoniae. Nature of the experiment: In vitro antibacterial activity against klebsiella pneumoniae B54,Kp,(gram-negative). Type of experiment: functional.
The subject of experiment [8] is Escherichia coli. Nature of the experiment: In vitro antibacterial activity against Escherichia coli KC-14, Ec(K), (gram-negative). Type of experiment: functional. In a few lines: as §1
In experiment [9] the test system is Staphylococcus epidermidis. Nature of the experiment: In vitro antibacterial activity against staphylococcus epidermidis IAM 1296, (gram-positive). Type of experiment: functional. In short, it runs like this:
as §1

Consider `CN1CCN(c2c(F)cc3c(=O)c(S(=O)(=O)O)c4scc5n4c3c2OC5)CC1`, for which the MIC in experiment [1], in experiment [2], in [3], in experiment [4], in experiment [5] and in experiment [6] was over 100 µg/mL throughout. Also, the MIC in experiment [7], in [8] and in experiment [9] was over 100 µg/mL in each case.

Regarding `CCn1cc(C(=O)O)c(=O)c2cc(F)c(N3CCNCC3)cc21` [NORFLOXACIN], the MIC in experiment [1] was 1.56 µg/mL (≈ 4.89 µM); in experiment [2], 1.56 µg/mL (≈ 4.89 µM); in experiment [3] it was 1.56 µg/mL (≈ 4.89 µM); in [4] it was 1.56 µg/mL (≈ 4.89 µM); in experiment [5], 0.2 µg/mL (≈ 0.626 µM); in [6], 0.39 µg/mL (≈ 1.22 µM). For the same compound, the MIC in experiment [7] came to 0.1 µg/mL (≈ 0.313 µM); in experiment [8], 0.2 µg/mL (≈ 0.626 µM); in experiment [9], 3.13 µg/mL (≈ 9.8 µM).

For the compound `O=C(O)c1c(=O)c2cc(F)c(N3CCNCC3)c3c2n2c(csc12)CO3`, the MIC in [1] was found to be 0.78 µg/mL (≈ 2.08 µM); in [2] it was 0.78 µg/mL (≈ 2.08 µM); in [3] it was 0.78 µg/mL (≈ 2.08 µM); in experiment [4] it was 0.39 µg/mL (≈ 1.04 µM); in experiment [5], 0.1 µg/mL (≈ 0.266 µM); in [6] it was 0.39 µg/mL (≈ 1.04 µM). For the same compound, the figures for the MIC in experiment [7], in experiment [8] and in experiment [9] were 0.05 µg/mL (≈ 0.133 µM), 0.1 µg/mL (≈ 0.266 µM) and 1.56 µg/mL (≈ 4.16 µM), respectively.

With `O=C(O)c1c(=O)c2cc(F)c(N3C[C@H](O)[C@@H](O)C3)c3c2n2c(csc12)CO3`, the MIC in experiment [1] was over 25 µg/mL; in experiment [2], over 25 µg/mL; in [3] it was over 25 µg/mL; in experiment [4] it was 1.56 µg/mL (≈ 3.98 µM); in [5] it was 3.13 µg/mL (≈ 7.98 µM); in [6], 1.56 µg/mL (≈ 3.98 µM). For the same compound, the MIC in experiment [7] is 1.56 µg/mL (≈ 3.98 µM); in [8], 3.13 µg/mL (≈ 7.98 µM); in experiment [9] it was over 25 µg/mL.

With `CN1CCN(c2c(F)cc3c(=O)cc4scc5n4c3c2OC5)CC1`, the MIC in experiment [1], in experiment [2], in experiment [3], in experiment [4], in experiment [5] and in experiment [6] was over 100 µg/mL each time. Further, the MIC in [7], in experiment [8] and in experiment [9] was over 100 µg/mL throughout.

`NC1CCN(c2c(F)cc3c(=O)c(C(=O)O)c4scc5n4c3c2OC5)C1` (stereo not given): the MIC in experiment [1] was determined as 0.78 µg/mL (≈ 2.08 µM); in experiment [2], 0.78 µg/mL (≈ 2.08 µM); in experiment [3], 0.78 µg/mL (≈ 2.08 µM); in [4] it was 0.39 µg/mL (≈ 1.04 µM); in experiment [5], 0.2 µg/mL (≈ 0.533 µM); in experiment [6], 0.2 µg/mL (≈ 0.533 µM). Besides, the values for the MIC in [7], in [8] and in experiment [9] were 0.1 µg/mL (≈ 0.266 µM), 0.1 µg/mL (≈ 0.266 µM) and 0.78 µg/mL (≈ 2.08 µM), respectively.

Regarding `CCNCC1CCN(c2c(F)cc3c(=O)c(C(=O)O)c4scc5n4c3c2OC5)C1` (stereo not given), the MIC in experiment [1] stood at 0.39 µg/mL (≈ 0.934 µM); in [2] it was 3.13 µg/mL (≈ 7.5 µM); in [3], 25 µg/mL (≈ 59.9 µM); in experiment [4] it was 0.2 µg/mL (≈ 0.479 µM); in experiment [6] it was 0.2 µg/mL (≈ 0.479 µM); in [7], 0.39 µg/mL (≈ 0.934 µM). The MIC in experiment [8] is 0.39 µg/mL (≈ 0.934 µM); in experiment [9], 0.1 µg/mL (≈ 0.24 µM).

For `CN(C)c1c(F)cc2c(=O)c(C(=O)O)c3scc4n3c2c1OC4`, the MIC in [1] came to 0.78 µg/mL (≈ 2.33 µM); in experiment [2], 6.25 µg/mL (≈ 18.7 µM); in experiment [3], 1.56 µg/mL (≈ 4.67 µM); in experiment [4], 0.1 µg/mL (≈ 0.299 µM); in experiment [5] it was 0.39 µg/mL (≈ 1.17 µM); in [6], 0.2 µg/mL (≈ 0.598 µM). The MIC in experiment [7] was 0.2 µg/mL (≈ 0.598 µM); in experiment [8], 0.39 µg/mL (≈ 1.17 µM); in experiment [9] it was 0.1 µg/mL (≈ 0.299 µM).

Turning to `CC(=O)NC1CCN(c2c(F)cc3c(=O)c(C(=O)O)c4scc5n4c3c2OC5)C1` (stereo not given), the MIC in experiment [1] worked out at 0.78 µg/mL (≈ 1.87 µM); in [2], 6.25 µg/mL (≈ 15 µM); in [3], 6.25 µg/mL (≈ 15 µM); in experiment [4] it was 0.1 µg/mL (≈ 0.24 µM); in [5], 1.56 µg/mL (≈ 3.74 µM); in experiment [6], 0.2 µg/mL (≈ 0.479 µM). Besides, the MIC in [7] was determined as 1.56 µg/mL (≈ 3.74 µM); in experiment [8], 1.56 µg/mL (≈ 3.74 µM); in experiment [9] it was 0.78 µg/mL (≈ 1.87 µM).
